Experimental data taken from ChEMBL document CHEMBL1155549, “Sialic acid-mimic peptides as hemagglutinin inhibitors for anti-influenza therapy” (J Med Chem, 2010).
Activity calls are given as the source filed them. The calls are words filed in the database; no cut-off is given here. Where a SMILES comes first, the peptide text is derived from it. The star is where a group is joined. Biotin = O=C1N[C@H]2[C@H](CS[C@H]2CCCCC(=O)*)N1

Key:
[1] = test system: Influenza A virus (A/Wuhan/359/1995(H3N2)); test: Binding affinity to Influenza A virus (A/Wuhan/359/1995 (H3N2)) hemagglutininin by scintillation proximity assay
[2] = test system: Influenza A virus (A/New Caledonia/20/1999(H1N1)); test: (§1) Binding affinity to Influenza A virus (A/New Caledonia/20/1999 (H1N1)) hemagglutininin by avidin-biotin peroxidase complex method
Procedure, shortened: (§2)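 HA was coated at 70 μg/mL overnight at 4 °C and blocked with 1% BSA/PBS. C-terminally biotinylated peptides (5-400 μM) were added for 2 h. After PBS washes, peroxidase-streptavidin was added for 1 h, and o-phenylenediamine colour was read as ΔA at 492 nm, in triplicate. Kd came from a Scatchard plot over 20-200 μM peptide.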

[3] = test system: Influenza A virus (A/Wyoming/03/2003(H3N2)); test: (§3) Binding affinity to Influenza A virus (A/Wyoming/03/2003 (H3N2)) hemagglutininin by avidin-biotin peroxidase complex method; procedure, shortened: as §2
[4] = as §1; procedure, shortened: as §2
[5] = as §3; procedure, shortened: as §2

Row | Molecule | Activity [1] | Activity [2] | Activity [3] | Kd [4] [µM] | Kd [5] [µM]
1 | CSCC[C@H](NC(=O)[C@@H](NC(=O)[C@@H]1CCCN1C(=O)[C@H](CO)NC(=O)[C@H](CC(C)C)NC(=O)[C@H](CCCNC(=N)N)NC(=O)[C@@H](C)N)[C@@H](C)O)C(=O)N[C@H](C(=O)N[C@@H](Cc1cnc[nH]1)C(=O)N1CCC[C@H]1C(=O)N[C@@H](CC(N)=O)C(=O)NCC(=O)N[C@@H](C)C(=O)N[C@@H](CCC(N)=O)C(=O)N1CCC[C@H]1C(=O)O)C(C)C | Active | – | – | – | –
2 | CC(C)C[C@H](NC(=O)[C@H](CCCNC(=N)N)NC(=O)[C@H](C)N)C(=O)N1CCC[C@H]1C(=O)N[C@@H](CCCNC(=N)N)C(=O)N[C@H](C(=O)N[C@@H](C)C(=O)N[C@H](C(=O)N[C@@H](Cc1cnc[nH]1)C(=O)N1CCC[C@H]1C(=O)N[C@@H](CCCCN)C(=O)N1CCC[C@H]1C(=O)N[C@@H](C)C(=O)N[C@@H](CCC(N)=O)C(=O)N1CCC[C@H]1C(=O)N[C@@H](CCCCNC(=O)CCCC[C@@H]1SC[C@@H]2NC(=O)N[C@@H]21)C(N)=O)C(C)C)[C@@H](C)O (H-ARLPRTAVHPKPAQPK(Biotin)-NH2) | – | inactive | inactive | – | –
3 | CSCC[C@H](NC(=O)[C@@H](NC(=O)[C@H](CCCNC(=N)N)NC(=O)[C@@H]1CCCN1C(=O)[C@H](CC(C)C)NC(=O)[C@H](CCCNC(=N)N)NC(=O)[C@H](C)N)[C@@H](C)O)C(=O)N[C@H](C(=O)N[C@@H](Cc1cnc[nH]1)C(=O)N1CCC[C@H]1C(=O)N[C@@H](C)C(=O)N1CCC[C@H]1C(=O)N[C@@H](C)C(=O)N[C@@H](CCC(N)=O)C(=O)N1CCC[C@H]1C(=O)N[C@@H](CCCCNC(=O)CCCC[C@@H]1SC[C@@H]2NC(=O)N[C@@H]21)C(N)=O)C(C)C (H-ARLPRTMVHPAPAQPK(Biotin)-NH2) | – | inactive | inactive | – | –
4 | H-ARLPRTMVHPKPAQP-NH2 | Dose-dependent effect | – | – | 31 | 22
